Key:
Histamine H3 receptor [1] = molecular target: Histamine H3 receptor (Rattus norvegicus, UniProt Q9QYN8); assay: Displacement of [3H]N-alpha-methylhistamine from rat histamine H3 receptor expressed in CHO cells; assay type: cell-based
[2] = Oral bioavailability in rat; assay type: ADME, organism-based; settings: in vivo
Procedure, shortened: (§1)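 Rat PK study, dosed 1 mg/kg iv plus 10 or 5 mg/kg po. iv vehicle 3% DMSO, 30% solutol, 67% phosphate buffered saline; oral vehicle 50% Tween 80, 40% propylene carbonate, 10% propylene glycol.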

Histamine H3 receptor [3] = molecular target: Histamine H3 receptor (Homo sapiens, UniProt Q9Y5N1); assay: Displacement of [3H]N-alpha-methylhistamine from human histamine H3 receptor expressed in CHO cells; assay type: cell-based
Histamine H3 receptor (Homo sapiens, UniProt Q9Y5N1), sequence (Q9Y5N1 whole entry): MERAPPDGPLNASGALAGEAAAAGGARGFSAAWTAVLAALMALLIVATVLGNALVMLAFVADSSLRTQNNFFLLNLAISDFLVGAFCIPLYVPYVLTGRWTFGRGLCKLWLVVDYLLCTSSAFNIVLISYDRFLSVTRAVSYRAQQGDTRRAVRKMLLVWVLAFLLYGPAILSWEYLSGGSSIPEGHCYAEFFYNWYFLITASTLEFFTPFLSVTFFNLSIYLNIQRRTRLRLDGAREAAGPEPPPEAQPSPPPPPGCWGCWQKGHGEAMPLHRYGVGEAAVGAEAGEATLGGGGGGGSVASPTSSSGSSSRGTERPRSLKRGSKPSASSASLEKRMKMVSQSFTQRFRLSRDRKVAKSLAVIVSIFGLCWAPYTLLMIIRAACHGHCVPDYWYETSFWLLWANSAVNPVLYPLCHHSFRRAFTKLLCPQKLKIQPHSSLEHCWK

[4] = Half life in human liver microsomes; assay type: ADME, Microsome
Procedure, shortened: (§2)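 Stability in liver microsomes from rat, dog or human; half-life (min) determined.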

[5] = Half life in rat liver microsomes; assay type: ADME, Microsome; procedure, shortened: as §2
[6] = Half life in dog liver microsomes; assay type: ADME, Canis lupus familiaris, Microsome; procedure, shortened: as §2
[7] = Inhibition of cytochrome P450; assay type: ADME
Procedure, shortened: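 CYP inhibition assessed against 5 CYP isoforms; IC50 determined.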

[8] = Cmax in po dosed rat; assay type: ADME, organism-based; set-up: route oral; settings: in vivo
[9] = AUC in po dosed rat; assay type: ADME, organism-based; settings: plasma
Rattus norvegicus [10] = assay: Cmax in po dosed rat assessed as 5-[4-(1-cyclobutyl-piperidin-4-yloxy)-phenyl]-6-methyl-2H-pyridazin-3-one level; assay type: ADME, organism-based; set-up: route oral; settings: in vivo
Rattus norvegicus [11] = assay: AUC in po dosed rat assessed as 5-[4-(1-cyclobutyl-piperidin-4-yloxy)-phenyl]-6-methyl-2H-pyridazin-3-one level; assay type: ADME, organism-based, Plasma; settings: in vivo
[12] = Half life in rat at 1 mg/kg, iv; assay type: ADME, organism-based; set-up: dose 1 mg/kg, route intravenous; settings: in vivo; procedure, shortened: as §1
[13] = Volume of distribution in rat at 1 mg/kg, iv; assay type: ADME, organism-based; set-up: dose 1 mg/kg, route intravenous; settings: in vivo; procedure, shortened: as §1
[14] = Clearance in rat at 1 mg/kg, iv; assay type: ADME, organism-based; set-up: dose 1 mg/kg, route intravenous; settings: in vivo; procedure, shortened: as §1
[15] = Ratio of drug level in brain to plasma in rat at 10 mg/kg, ip after 6 hrs; assay type: ADME, organism-based; set-up: dose 10 mg/kg, route intraperitoneal; settings: read-out: BPR
Procedure, shortened: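 Brain and plasma levels measured in rat 6 h after a 10 mg/kg ip dose; value is brain/plasma ratio.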

[16] = Cmax in rat at 5 mg/kg, po; assay type: ADME, organism-based; set-up: dose 5 mg/kg, route oral; settings: in vivo; procedure, shortened: as §1
[17] = Tmax in rat at 5 mg/kg, po; assay type: ADME, organism-based; set-up: dose 5 mg/kg, route oral; settings: in vivo; procedure, shortened: as §1
[18] = Oral bioavailability in rat at 5 mg/kg; assay type: ADME, organism-based; settings: in vivo; procedure, shortened: as §1
[19] = AUC in rat at 5 mg/kg, po; assay type: ADME, organism-based; set-up: dose 5 mg/kg, route oral; settings: plasma; procedure, shortened: as §1
[20] = molecular target: Voltage-gated inwardly rectifying potassium channel KCNH2 (Homo sapiens, UniProt Q12809); assay: Inhibition of human ERG by patch clamp assay
Voltage-gated inwardly rectifying potassium channel KCNH2, sequence (Q12809 whole entry): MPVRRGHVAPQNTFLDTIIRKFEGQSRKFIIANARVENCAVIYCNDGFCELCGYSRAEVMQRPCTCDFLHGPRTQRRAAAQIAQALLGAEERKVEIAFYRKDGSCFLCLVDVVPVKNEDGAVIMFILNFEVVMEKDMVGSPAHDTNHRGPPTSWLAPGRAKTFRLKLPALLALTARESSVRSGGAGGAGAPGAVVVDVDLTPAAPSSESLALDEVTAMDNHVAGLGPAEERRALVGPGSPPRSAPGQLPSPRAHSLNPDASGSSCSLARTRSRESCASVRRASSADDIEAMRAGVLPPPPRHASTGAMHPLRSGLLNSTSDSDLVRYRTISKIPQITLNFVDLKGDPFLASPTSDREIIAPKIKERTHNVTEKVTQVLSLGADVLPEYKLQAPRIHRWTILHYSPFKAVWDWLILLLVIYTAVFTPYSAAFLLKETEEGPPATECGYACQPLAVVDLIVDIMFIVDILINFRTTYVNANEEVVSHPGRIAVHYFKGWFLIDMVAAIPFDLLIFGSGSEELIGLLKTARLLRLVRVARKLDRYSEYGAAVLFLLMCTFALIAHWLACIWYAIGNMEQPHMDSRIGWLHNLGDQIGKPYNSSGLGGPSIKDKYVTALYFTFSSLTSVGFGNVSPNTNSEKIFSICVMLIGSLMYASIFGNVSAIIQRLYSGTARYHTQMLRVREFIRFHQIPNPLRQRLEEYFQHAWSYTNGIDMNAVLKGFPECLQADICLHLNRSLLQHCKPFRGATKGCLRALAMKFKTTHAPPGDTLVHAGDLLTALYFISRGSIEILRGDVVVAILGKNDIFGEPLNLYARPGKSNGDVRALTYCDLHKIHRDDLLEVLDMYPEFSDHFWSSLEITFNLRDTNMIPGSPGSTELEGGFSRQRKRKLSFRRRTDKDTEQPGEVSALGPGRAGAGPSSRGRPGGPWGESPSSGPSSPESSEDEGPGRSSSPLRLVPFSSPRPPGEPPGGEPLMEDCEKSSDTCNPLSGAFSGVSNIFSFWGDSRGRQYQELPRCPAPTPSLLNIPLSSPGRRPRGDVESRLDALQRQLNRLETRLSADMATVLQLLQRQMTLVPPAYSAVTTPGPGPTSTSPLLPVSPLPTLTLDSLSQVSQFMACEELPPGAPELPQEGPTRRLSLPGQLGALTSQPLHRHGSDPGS

Histamine H3 receptor (Rattus norvegicus, UniProt Q9QYN8), sequence (Q9QYN8 whole entry): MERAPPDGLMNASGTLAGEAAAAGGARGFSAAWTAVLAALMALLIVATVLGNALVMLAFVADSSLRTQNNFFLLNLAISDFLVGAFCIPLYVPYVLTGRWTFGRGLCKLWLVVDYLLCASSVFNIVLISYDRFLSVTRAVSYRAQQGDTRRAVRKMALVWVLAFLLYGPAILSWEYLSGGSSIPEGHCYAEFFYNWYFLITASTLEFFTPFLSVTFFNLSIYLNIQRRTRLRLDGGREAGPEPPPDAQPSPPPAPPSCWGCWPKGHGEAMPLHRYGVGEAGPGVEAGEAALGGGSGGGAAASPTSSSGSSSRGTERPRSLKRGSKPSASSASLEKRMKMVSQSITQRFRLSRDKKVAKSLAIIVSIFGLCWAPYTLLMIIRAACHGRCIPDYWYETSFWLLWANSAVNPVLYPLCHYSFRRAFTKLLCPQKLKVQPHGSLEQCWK

SMILES	Ki (Histamine H3 receptor [1]) [nM]	bioavailability [2] [%]	Ki (Histamine H3 receptor [3]) [nM]	half-life [4] [h]	half-life [5] [h]	half-life [6] [h]	IC50 [7] [nM]	Cmax [8] [ng/mL]	AUC [9] [ng·h/mL]	Cmax (Rattus norvegicus [10]) [ng/mL]	AUC (Rattus norvegicus [11]) [ng·h/mL]	half-life [12] [h]	Vd [13] [L/kg]	clearance [14] [mL/min/kg]	Kp at 6 h [15]	Cmax [16] [ng/mL]	Tmax [17] [h]	bioavailability [18] [%]	AUC [19] [ng·h/mL]	IC50 [20] [nM]
CC1=NNC(=O)CC1c1ccc(OC2CCN(C3CCC3)CC2)cc1 (centres undefined)	13	6	15	> 0.667	> 0.667	> 0.667	> 30000	73	370	34	152									
Cc1cccc(-n2nc(C)c(-c3ccc(OC4CCN(C5CCC5)CC4)cc3)cc2=O)n1	10		4				> 30000					1.1	1.7	16	1.6	332	2	20	1270	> 30000
Cc1cccnc1-n1nc(C)c(-c2ccc(OC3CCN(C4CCC4)CC3)cc2)cc1=O	17		6				> 30000					1.1	1.1	11	1	505	2.3	23	1860	> 30000
O=c1cc(-c2ccc(OC3CCN(C4CCC4)CC3)nc2)cn[nH]1	20		14																	
Cc1nn(-c2ccsc2)c(=O)cc1-c1ccc(OC2CCN(C3CCC3)CC2)cc1	8		3																	
